Compound activity (PubChem)
Rin1-Abl PPI inh: blocks binding of human Rin1 to Abl. P00519+Q13671. TR-FRET Rin1/Abl binding, biochemical. inhibition, % at 7.35 µM. hit rate 0.4% among 360,000. AID 588664; in the data active = inhibition above about 5%, passing the limit was not always enough
ERp5 inh: blocks human ERp5 reductase activity on insulin. hit rate 0.05% among 350,000. ERp5 insulin aggregation, absorbance 650 nm, 90 min. AID 651711. inhibition, % at 9.99 µM;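 active = mean replicate inhibition above about 25%, with every replicate also reaching it, limit read from the data, passing the limit was not always enough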
CAL PDZ FP-1: CAL PDZ (human) peptide binding inhibition | Q9HD26 | purified CAL PDZ, TMR-peptide fluorescence polarization, 1 h | inhibition, % at 24.9 µM | hit rate 0.92% among 300,000 | AID 602252;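 active = mean inhibition of at least 30% with at least half of replicates also reaching 30%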
ERAP1 HTS inh: blocks human ERAP1 aminopeptidase activity. hit rate 0.15% among 340,000. recombinant ERAP1, Leu-AMC fluorescence, 60 min. AID 652197. inhibition, % at 10.7 µM. Q9NZ08;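 active = mean replicate inhibition of at least 30%, or all replicates individually reaching that 30% level; inactive = mean below 30% and not every replicate reaching it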
CAL PDZ FP-2: human CAL PDZ-peptide interaction inhibition; inhibition, % at 20 µM; purified CAL PDZ, TMR-peptide fluorescence polarization, 1 h; hit rate 0.02% among 330,000;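 active = highest replicate inhibition of at least 40%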
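Test system: tagged CAL PDZ domain / Buffer or medium: sodium phosphate/NaCl buffer pH 7.4 with TCEP, IgG, Thesit / Reagent: TMR-labelled reporter peptide T*-PRC34 bound in PDZ groove / Compound dosing: single point, 20 µM / Schedule: 1 h incubation at room temperature before polarization reading / Technique: fluorescence polarization (mP) / Benchmarks: unlabelled peptide, DMSO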
PDI inh: blocks human protein disulfide isomerase activity | P07237 | PDI insulin aggregation turbidity, A650, 90 min | inhibition, % at 10 µM | hit rate 0.052% among 350,000 | AID 588391;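 active = mean inhibition across replicates of 30% or more, whatever share of single replicates reach that level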
Target sequence (P07237 whole entry, looked up): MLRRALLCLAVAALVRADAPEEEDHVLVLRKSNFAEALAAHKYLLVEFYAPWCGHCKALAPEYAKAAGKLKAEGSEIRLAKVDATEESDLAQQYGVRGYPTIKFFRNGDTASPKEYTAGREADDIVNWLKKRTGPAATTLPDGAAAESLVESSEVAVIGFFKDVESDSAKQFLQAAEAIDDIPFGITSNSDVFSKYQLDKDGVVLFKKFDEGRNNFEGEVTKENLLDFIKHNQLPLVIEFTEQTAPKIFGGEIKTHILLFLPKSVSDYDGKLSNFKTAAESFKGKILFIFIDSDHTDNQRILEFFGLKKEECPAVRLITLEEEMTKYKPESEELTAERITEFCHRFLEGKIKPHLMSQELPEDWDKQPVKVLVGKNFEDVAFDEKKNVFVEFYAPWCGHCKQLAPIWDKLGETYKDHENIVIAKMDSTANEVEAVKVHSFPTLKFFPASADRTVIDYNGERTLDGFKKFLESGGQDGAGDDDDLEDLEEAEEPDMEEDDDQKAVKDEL
Rin1-Abl confirm: confirmation of inhibitors of human Rin1-Abl interaction; AID 602124; inhibition, % at 7.35 µM; shares compounds with Rin1-Abl PPI inh; TR-FRET Rin1-Abl binding, purified proteins; hit rate 49% among 1,300
GFP quench-1: counter-screen for Rin1-Abl inhibitors: GFP fluorescence quenchers; inhibitors/quenchers counterscreen; hit rate 8.5% among 1,300; inhibition, % at 6.75 µM; shares compounds with Rin1-Abl PPI inh;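 also: ABL1-eGFP fusion protein alone without its partner RIN1-SBP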
GFP quench dose: counter-screen for Rin1-Abl inhibitors: GFP quenchers, dose response; shares compounds with Rin1-Abl PPI inh; GFP fluorescence interference/quenching counterscreen; IC50, µM; 230 tested, under 10 active; AID 602182; call rule not given here;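 also: ABL1-eGFP fusion protein alone without its RIN1 binding partner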
GFP quench-2: quenches GFP fluorescence in Rin1-Abl counterscreen | 25 tested, under 10 active | IC50, µM | AID 602397 | GFP fluorescence quenching counterscreen, biochemical | shares compounds with Rin1-Abl PPI inh; call rule not given here
A number is an active result; i = inactive; nt = no result given. A selection: hits, their analogues and other compounds. The true share with any hit is near 1.1%. Rule as the data show it, unless noted: active = inhibition above about 6.5%; inactive = the rest.

SMILES | Rin1-Abl PPI inh | ERp5 inh | CAL PDZ FP-1 | ERAP1 HTS inh | CAL PDZ FP-2 | PDI inh | Rin1-Abl confirm | GFP quench-1 | others
CC[C@]12c3[nH]c4ccc(OC)cc4c3CCN1C(=O)C(CC(=O)NCCCN(C)C)C[C@@H]2C(=O)N1CCN(C(=O)c2ccco2)CC1 (some centres undefined) | 21.1 | i | i | i | i | i | 22.2 | i | GFP quench dose=i
COc1ccc(NC2CCCN(C(=O)CCOc3ccccc3)C2)cc1 (centres undefined) | i | i | i | i | i | i | nt | nt
COCC(=O)Nc1ccc2c(c1)OC[C@H](C)N(Cc1ccccc1F)C[C@@H](C)[C@H](OC)CN(C)C2=O | nt | i | nt | i | nt | nt | nt | nt
CCc1ccc(CN2CCC(Oc3ccc(C(=O)N4CCCCC4)cc3)CC2)cc1 | 10 | i | i | i | i | i | i | i
COc1ccc(CNC(=O)C2=C(C)C(=O)OC23CCC(C)CC3)cc1 (centres undefined) | 7.4 | i | i | i | i | nt | i | i
COCC(=O)N(C)C[C@H]1Oc2cc(C#CCC(C)C)ccc2S(=O)(=O)N([C@@H](C)CO)C[C@H]1C | nt | i | nt | i | nt | nt | nt | nt
C[C@@H]1CN([C@H](C)CO)C(=O)c2cccc(NS(=O)(=O)c3cccs3)c2O[C@@H]1CN(C)Cc1ccc(C(=O)Nc2ccccc2N)cc1 | nt | i | nt | i | nt | nt | nt | nt
COc1ccc(CCNc2cc(=O)[nH]c(N)n2)cc1 | 23.9 | i | i | i | nt | i | 52.2 | i | GFP quench dose=i;GFP quench-2=i
O=C(OCCc1cc2ccccc2c(=O)o1)N1CCOCC1 | 12 | i | i | i | i | i | i | i
COc1cc(CNCCc2ccc(F)cc2)ccc1OCc1ccc(Cl)nc1 | 12 | i | i | i | i | i | 11 | i
CNC[C@@H]1Oc2c(NC(=O)c3ccc(-c4nccs4)cc3)cccc2C(=O)N([C@@H](C)CO)C[C@@H]1C | nt | i | nt | i | nt | nt | nt | nt
Cc1ccccc1C(=O)NNC(=S)NC(=O)c1ccc(Cl)cc1Cl | i | i | i | i | i | i | nt | nt
COc1ccc(-n2c(Cc3cccn3C)nnc2SCC(=O)Nc2cccc(NC(C)=O)c2)cc1 | 9.1 | nt | i | nt | i | i | i | i
O=C(C[C@@H]1CC[C@H]2[C@@H](COC[C@@H](O)CN2Cc2cc(F)cc(F)c2)O1)NC1CCC1 | nt | i | nt | i | nt | nt | nt | nt
O=c1[nH]cnc2c1C(c1ccccc1)c1c(nc[nH]c1=O)O2 | 22.9 | i | i | i | i | i | 43.7 | i | GFP quench dose=i
CO[C@H]1CN(C)C(=O)c2cc(NC(=O)C3CC3)ccc2OC[C@H](C)N(C(=O)c2ccccc2)C[C@@H]1C | nt | i | nt | i | nt | nt | nt | nt
COc1ccc(NC(=O)N(C)C[C@@H]2Oc3ccc(NC(=O)Cc4cn(C)c5ccccc45)cc3C(=O)N([C@H](C)CO)C[C@H]2C)cc1 | nt | i | nt | i | nt | nt | nt | nt
CC(C)=CC(=O)OCC(=O)Nc1cc([N+](=O)[O-])ccc1F | i | nt | i | nt | i | i | nt | nt
C[C@H](CO)N1C[C@H](C)[C@@H](CN(C)C(=O)Nc2ccc(F)cc2)Oc2c(NC(=O)C3CC3)cccc2C1=O | nt | i | nt | i | nt | nt | nt | nt
CC(C)CC#Cc1ccc2c(c1)O[C@@H](CN(C)Cc1cncnc1)[C@@H](C)CN([C@H](C)CO)S2(=O)=O | nt | i | nt | i | nt | nt | nt | nt
CO[C@@H]1CN(C)C(=O)c2ccc(NC(C)=O)cc2OC[C@@H](C)N(C(=O)c2cccnc2)C[C@@H]1C | nt | i | nt | i | nt | nt | nt | nt
C[C@@H]1CN([C@@H](C)CO)S(=O)(=O)c2ccc(C#CC3(O)CCCC3)cc2O[C@H]1CN(C)C(=O)Cc1ccncc1 | nt | i | nt | i | nt | nt | nt | nt
COc1cc2ncc(S(=O)(=O)c3ccccc3)c(N3CCC4(CC3)OCCO4)c2cc1OC | i | i | i | i | i | i | nt | nt
CC(=O)Oc1ccc2c(=O)c(Oc3ccccc3)coc2c1OC(C)=O | 5.5 | nt | i | nt | i | i | i | i
C/C(=N\NC(=O)Cc1csc(N2CCOCC2)n1)c1ccccc1 | i | nt | i | nt | i | i | nt | nt
